Results published in ChEMBL document CHEMBL1155549, “Sialic acid-mimic peptides as hemagglutinin inhibitors for anti-influenza therapy” (J Med Chem, 2010).
pIC50, pKd: −log10 of the molar value. Activity calls are given as the source filed them. The calls are words filed in the database; no cut-off is given here. Where a SMILES comes first, the peptide text is derived from it. The star is where a group is joined. Biotin = O=C1N[C@H]2[C@H](CS[C@H]2CCCCC(=O)*)N1; Stearoyl = CCCCCCCCCCCCCCCCCC(=O)*

Legend:
[1] = target: Hemagglutinin (Influenza A virus (A/Puerto Rico/8/1934(H1N1)), UniProt P03452); assay: Binding affinity to Influenza A virus (A/Puerto Rico/8/34(H1N1)) hemagglutininin by phage ELISA
Method in brief: (§1)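 Wells coated with target (HA, WGA or anti-GM3 antibody) were blocked with 1% BSA/TBS. Phage in TBS was added for 2 h, washed with TBST and reblocked with 5% BSA/TBS. Detection used anti-fd antibody then peroxidase anti-rabbit IgG, 1 h each, with o-phenylenediamine read as ΔA at 492 nm, in triplicate. Phage concentration came from A260. Kd was from a linear plot of ΔA against phage concentration.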

[2] = test system: H3N2 subtype; assay: Antiviral activity against Influenza A virus (A/Aichi/2/1968(H3N2)) infected in MDCK cells after 48 hrs by plaque assay; format: functional, organism-based
Method in brief: (§2)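 N-stearoyl peptides were serially diluted in PBS from a 2 mM stock and mixed with 50-200 pfu virus for 30 min at room temperature. The mixture was put on MDCK monolayers for 30 min at 37 °C under 5% CO2, then washed off. After 2 days, plaques were stained with crystal violet and counted. Inhibition was 100(1 - N/N0), n = 3, plotted against concentration.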

[3] = test system: Influenza A virus; assay: Antiviral activity against Influenza A virus (A/Puerto Rico/8/34(H1N1)) infected in MDCK cells after 48 hrs by plaque assay; format: functional, organism-based; conditions: A/Puerto Rico/8/1934(H1N1); method in brief: as §2
[4] = test system: Influenza A virus (A/New Caledonia/20/1999(H1N1)); assay: Binding affinity to Influenza A virus (A/New Caledonia/20/1999 (H1N1)) hemagglutininin by avidin-biotin peroxidase complex method
Method in brief: (§3)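 HA was coated at 70 μg/mL overnight at 4 °C and blocked with 1% BSA/PBS. C-terminally biotinylated peptides (5-400 μM) were added for 2 h. After PBS washes, peroxidase-streptavidin was added for 1 h, and o-phenylenediamine colour was read as ΔA at 492 nm, in triplicate. Kd came from a Scatchard plot over 20-200 μM peptide.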

[5] = test system: Influenza A virus (A/Wyoming/03/2003(H3N2)); assay: Binding affinity to Influenza A virus (A/Wyoming/03/2003 (H3N2)) hemagglutininin by avidin-biotin peroxidase complex method; method in brief: as §3
[6] = Binding affinity to Influenza A virus (A/Wuhan/359/1995 (H3N2)) hemagglutininin by phage ELISA; method in brief: as §1
[7] = Binding affinity to wheat germ agglutinin by phage ELISA; set-up: species or system Triticum aestivum; method in brief: as §1

Sequence of Hemagglutinin (Influenza A virus (A/Puerto Rico/8/1934(H1N1)), UniProt P03452) (P03452 18-342 limits assumed): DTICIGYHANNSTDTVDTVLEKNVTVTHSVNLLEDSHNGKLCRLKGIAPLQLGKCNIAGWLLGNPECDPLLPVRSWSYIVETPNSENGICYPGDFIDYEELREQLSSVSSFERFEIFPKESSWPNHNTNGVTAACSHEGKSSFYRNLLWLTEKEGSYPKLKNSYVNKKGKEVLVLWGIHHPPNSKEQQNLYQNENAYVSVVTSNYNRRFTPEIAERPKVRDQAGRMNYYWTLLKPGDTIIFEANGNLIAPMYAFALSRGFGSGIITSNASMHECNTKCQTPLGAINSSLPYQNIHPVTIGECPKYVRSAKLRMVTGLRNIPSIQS
Sequence of Hemagglutinin (Influenza A virus (A/Puerto Rico/8/1934(H1N1)), UniProt P03452) (P03452 344-565 limits assumed): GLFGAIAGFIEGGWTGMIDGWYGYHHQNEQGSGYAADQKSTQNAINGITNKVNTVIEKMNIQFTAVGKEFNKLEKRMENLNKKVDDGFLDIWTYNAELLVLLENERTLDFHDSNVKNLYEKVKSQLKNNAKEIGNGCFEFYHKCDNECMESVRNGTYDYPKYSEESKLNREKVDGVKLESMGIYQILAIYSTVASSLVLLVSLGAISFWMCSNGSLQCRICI

Compound | pIC50 [2] | pIC50 [3] | also measured
H-IDIAFSSLALADISR-OH [IDIAFSSLALADISR] [listing 1 of 2 here] |  |  | pKd [1]: 7.72
CCCCCCCCCCCCCCCCCC(=O)N[C@@H](C)C(=O)N[C@@H](CCCNC(=N)N)C(=O)N[C@@H](CC(C)C)C(=O)N1CCC[C@H]1C(=O)N[C@@H](CCCNC(=N)N)C(=O)N[C@@H](CC(N)=O)C(=O)N[C@@H](CCSC)C(=O)N[C@H](C(=O)N[C@@H](Cc1cnc[nH]1)C(=O)N[C@@H](Cc1cnc[nH]1)C(=O)N[C@@H](CCCCN)C(=O)N[C@H](C(=O)N[C@@H](C)C(=O)N[C@@H](CCC(N)=O)C(=O)N1CCC[C@H]1C(N)=O)[C@@H](C)O)C(C)C (Stearoyl-ARLPRNMVHHKTAQP-NH2) | 5.21 | 4.82 | 
CCCCCCCCCCCCCCCCCC(=O)N[C@@H](C)C(=O)N[C@@H](CCCNC(=N)N)C(=O)N[C@@H](CC(C)C)C(=O)N1CCC[C@H]1C(=O)N[C@@H](CCCNC(=N)N)C(=O)N[C@H](C(=O)N[C@@H](CCSC)C(=O)N[C@H](C(=O)N[C@@H](Cc1cnc[nH]1)C(=O)N1CCC[C@H]1C(=O)N[C@@H](CCCCN)C(=O)N[C@H](C(=O)N[C@@H](C)C(=O)N[C@@H](Cc1cnc[nH]1)C(=O)N[C@@H](CCC(N)=O)C(N)=O)[C@@H](C)O)C(C)C)[C@@H](C)O (Stearoyl-ARLPRTMVHPKTAHQ-NH2) | 5.10 | 4.89 | 
CSCC[C@H](NC(=O)[C@@H](NC(=O)[C@H](CCCNC(=N)N)NC(=O)[C@@H]1CCCN1C(=O)[C@H](C)NC(=O)[C@H](CCCNC(=N)N)NC(=O)[C@H](C)N)[C@@H](C)O)C(=O)N[C@H](C(=O)N[C@@H](Cc1cnc[nH]1)C(=O)N1CCC[C@H]1C(=O)N[C@@H](CCCCN)C(=O)N1CCC[C@H]1C(=O)N[C@@H](C)C(=O)N[C@@H](CCC(N)=O)C(=O)N1CCC[C@H]1C(=O)N[C@@H](CCCCNC(=O)CCCC[C@@H]1SC[C@@H]2NC(=O)N[C@@H]21)C(N)=O)C(C)C (H-ARAPRTMVHPKPAQPK(Biotin)-NH2) |  |  | Activity [4]: inactive; Activity [5]: inactive
CSCC[C@H](NC(=O)[C@@H](NC(=O)[C@@H]1CCCN1C(=O)[C@H](CO)NC(=O)[C@H](CC(C)C)NC(=O)[C@H](CCCN=C(N)N)NC(=O)[C@H](C)N)[C@@H](C)O)C(=O)N[C@H](C(=O)N[C@@H](Cc1cnc[nH]1)C(=O)N1CCC[C@H]1C(=O)N[C@@H](CC(N)=O)C(=O)NCC(=O)N[C@@H](C)C(=O)N[C@@H](CCC(N)=O)C(=O)N1CCC[C@H]1C(=O)O)C(C)C |  |  | pKd [1]: 8.11; pKd [6]: 8.07; pKd [7]: 7.80
CCCCCCCCCCCCCCCCCC(=O)N[C@@H](C)C(=O)N[C@@H](CCCNC(=N)N)C(=O)N[C@@H](CC(C)C)C(=O)N1CCC[C@H]1C(=O)N[C@@H](CCCNC(=N)N)C(=O)N[C@H](C(=O)N[C@@H](CC(C)C)C(=O)N[C@H](C(=O)N[C@@H](Cc1cnc[nH]1)C(=O)N1CCC[C@H]1C(=O)N[C@@H](CCCCN)C(=O)N[C@@H](Cc1cnc[nH]1)C(=O)N[C@@H](C)C(=O)N[C@@H](CCC(N)=O)C(=O)N[C@@H](C)C(N)=O)C(C)C)[C@@H](C)O (Stearoyl-ARLPRTLVHPKHAQA-NH2) | 5.12 | 4.87 | 
CCCCCCCCCCCCCCCCCC(=O)N[C@H](C(=O)N[C@@H](CCSC)C(=O)N[C@H](C(=O)N[C@@H](CCCNC(=N)N)C(=O)N1CCC[C@H]1C(=O)N[C@@H](CC(C)C)C(=O)N[C@@H](CCCNC(=N)N)C(=O)N[C@@H](C)C(N)=O)[C@@H](C)O)C(C)C (Stearoyl-VMTRPLRA-NH2) | < 4.00 | < 4.00 | 
CCCCCCCCCCCCCCCCCC(=O)N[C@@H](C)C(=O)N[C@@H](CCCNC(=N)N)C(=O)N[C@@H](CC(C)C)C(=O)N1CCC[C@H]1C(=O)N[C@@H](CCCNC(=N)N)C(=O)N[C@H](C(=O)N[C@@H](CCSC)C(=O)N[C@H](C(=O)N[C@@H](Cc1cnc[nH]1)C(=O)N[C@@H](CO)C(=O)N[C@@H](CCCCN)C(=O)N1CCC[C@H]1C(=O)N[C@@H](C)C(=O)N[C@@H](CCC(N)=O)C(=O)N1CCC[C@H]1C(=O)O)C(C)C)[C@@H](C)O (Stearoyl-ARLPRTMVHSKPAQP-OH) | 5.17 | 4.39 | 
CCCCCCCCCCCCCCCCCC(=O)N[C@@H](C)C(=O)N[C@@H](CCCNC(=N)N)C(=O)N[C@@H](CC(C)C)C(=O)N[C@@H](CO)C(=O)N1CCC[C@H]1C(=O)N[C@H](C(=O)N[C@@H](CCSC)C(=O)N[C@H](C(=O)N[C@@H](Cc1cnc[nH]1)C(=O)N1CCC[C@H]1C(=O)N[C@@H](CC(N)=O)C(=O)NCC(=O)N[C@@H](C)C(=O)N[C@@H](CCC(N)=O)C(=O)N1CCC[C@H]1C(N)=O)C(C)C)[C@@H](C)O (Stearoyl-ARLSPTMVHPNGAQP-NH2) |  | < 3.00 | 
CCCCCCCCCCCCCCCCCC(=O)N[C@H](C(=O)N[C@@H](CCCNC(=N)N)C(=O)N[C@@H](CC(C)C)C(=O)N1CCC[C@H]1C(=O)N[C@@H](CCCNC(=N)N)C(=O)N[C@H](C(=O)N[C@@H](CCSC)C(=O)N[C@@H](CC(C)C)C(=O)N[C@@H](Cc1cnc[nH]1)C(=O)N[C@@H](Cc1cnc[nH]1)C(=O)N[C@@H](CCCCN)C(=O)N1CCC[C@H]1C(=O)N[C@@H](C)C(=O)N[C@@H](CCC(N)=O)C(=O)N[C@@H](C)C(N)=O)[C@@H](C)O)[C@@H](C)O (Stearoyl-TRLPRTMLHHKPAQA-NH2) | 5.00 | 5.29 | 
CCCCCCCCCCCCCCCCCC(=O)N[C@@H](C)C(=O)N[C@@H](CCCNC(=N)N)C(=O)N[C@@H](CC(C)C)C(=O)N1CCC[C@H]1C(=O)N[C@@H](CCCNC(=N)N)C(=O)N[C@H](C(=O)N[C@@H](CCSC)C(=O)N[C@H](C(=O)N[C@@H](Cc1cnc[nH]1)C(=O)N1CCC[C@H]1C(=O)N[C@@H](CCCCN)C(=O)N1CCC[C@H]1C(=O)N[C@@H](C)C(=O)N[C@@H](CCC(N)=O)C(=O)N1CCC[C@H]1C(N)=O)C(C)C)[C@@H](C)O (Stearoyl-ARLPRTMVHPKPAQP-NH2) | 4.96 | 4.82 | 
CCCCCCCCCCCCCCCCCC(=O)N[C@@H](C)C(=O)N[C@@H](CCCNC(=N)N)C(=O)N[C@@H](CC(C)C)C(=O)N1CCC[C@H]1C(=O)N[C@@H](CCCNC(=N)N)C(=O)N[C@@H](CO)C(=O)N[C@@H](CCSC)C(=O)N[C@H](C(=O)N[C@@H](Cc1cnc[nH]1)C(=O)N[C@@H](Cc1cnc[nH]1)C(=O)N[C@@H](CCCCN)C(=O)N1CCC[C@H]1C(=O)N[C@@H](C)C(=O)N[C@@H](CCC(N)=O)C(=O)N1CCC[C@H]1C(N)=O)C(C)C (Stearoyl-ARLPRSMVHHKPAQP-NH2) | 5.05 | 4.66 | 
CSCC[C@H](NC(=O)[C@@H](NC(=O)[C@H](CCCNC(=N)N)NC(=O)[C@@H]1CCCN1C(=O)[C@H](CC(C)C)NC(=O)[C@H](CCCNC(=N)N)NC(=O)[C@H](C)N)[C@@H](C)O)C(=O)N[C@H](C(=O)N[C@@H](Cc1cnc[nH]1)C(=O)N1CCC[C@H]1C(=O)N[C@@H](C)C(=O)N1CCC[C@H]1C(=O)N[C@@H](C)C(=O)N[C@@H](CCC(N)=O)C(=O)N1CCC[C@H]1C(=O)N[C@@H](CCCCNC(=O)CCCC[C@@H]1SC[C@@H]2NC(=O)N[C@@H]21)C(N)=O)C(C)C (H-ARLPRTMVHPAPAQPK(Biotin)-NH2) |  |  | Activity [4]: inactive; Activity [5]: inactive
CCCCCCCCCCCCCCCCCC(=O)N[C@@H](C)C(=O)N[C@@H](CCCNC(=N)N)C(=O)N[C@@H](CC(C)C)C(=O)N1CCC[C@H]1C(=O)N[C@@H](CCCNC(=N)N)C(N)=O (Stearoyl-ARLPR-NH2) | 5.72 | 5.80 | 
H-IDIAFSSLALADISR-OH [IDIAFSSLALADISR] [listing 2 of 2 here] |  |  | pKd [6]: 7.89; pKd [7]: 7.52
H-GRVPVFGLSPLFKVE-OH |  |  | pKd [1]: 8.11; pKd [6]: 7.80; pKd [7]: 7.72
CCCCCCCCCCCCCCCCCC(=O)N[C@@H](C)C(=O)N[C@@H](CCCNC(=N)N)C(=O)N[C@@H](CC(C)C)C(=O)N1CCC[C@H]1C(=O)N[C@@H](CCCNC(=N)N)C(=O)N[C@H](C(=O)N[C@@H](CCSC)C(=O)N[C@H](C(N)=O)C(C)C)[C@@H](C)O (Stearoyl-ARLPRTMV-NH2) | 5.52 | 5.38 | 
CCCCCCCCCCCCCCCCCC(=O)N[C@@H](CCCNC(=N)N)C(=O)N[C@H](C(=O)N[C@@H](CCSC)C(=O)N[C@H](C(=O)N[C@@H](Cc1cnc[nH]1)C(=O)N1CCC[C@H]1C(=O)N[C@@H](CCCCN)C(N)=O)C(C)C)[C@@H](C)O (Stearoyl-RTMVHPK-NH2) | 4.96 | < 4.00 | 
H-EPYGFIAFSRAAHSP-OH |  |  | pKd [1]: 7.52; pKd [6]: 7.70; pKd [7]: 7.52
H-GRPPDSVFRSRGWLS-OH |  |  | pKd [1]: 7.96; pKd [6]: 8.05; pKd [7]: 7.70
CCCCCCCCCCCCCCCCCC(=O)N[C@H](C(=O)N[C@@H](Cc1cnc[nH]1)C(=O)N1CCC[C@H]1C(=O)N[C@@H](CCCCN)C(=O)N1CCC[C@H]1C(=O)N[C@@H](C)C(=O)N[C@@H](CCC(N)=O)C(=O)N1CCC[C@H]1C(N)=O)C(C)C (Stearoyl-VHPKPAQP-NH2) | 4.23 | 5.00 | 
